For assay [1], the system named is MDA-MB-231. As to the kind of experiment: Antiproliferative activity against human MDA-MB-231 cells assessed as cell viability at 20 uM after 72 hrs by WST-1 assay relative to control. The assay is classed as functional. The conditions noted are these: MDA-MB-231, 72 h, read-out: Activity. The procedure, abridged:
(§1)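 Cells seeded in 96-well plates the afternoon before treatment, at numbers keeping them in log-phase growth; about 18 h later, compounds semi-serially diluted in DMSO then growth medium and added. Incubation 72 h, then WST-1 added and plates read after 4 more hours at 37 °C. GI50 derived from curve fits; viability expressed relative to DMSO control.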
On the technique in general: Tetrazolium assays rely on reduction of a dye to a coloured formazan, in cell work by metabolically active cells.

A short description of assay [2]: Antiproliferative activity against human PC3 cells assessed as cell viability at 20 uM after 72 hrs by WST-1 assay relative to control. The assay is classed as functional. The conditions noted are these: PC-3, 72 h, read-out: Activity. The procedure, abridged: as §1
A short description of assay [3]: Antiproliferative activity against human OVCAR3 cells assessed as cell viability at 20 uM after 72 hrs by WST-1 assay relative to control. The assay is classed as functional. The conditions noted are these: OVCAR-3, 72 h, read-out: Activity. The procedure, abridged: as §1
A short description of assay [4]: Binding affinity to 5'-FAM/3'-TAMRA labeled 26-mer duplex DNA (unknown origin) assessed as change in melting temperature at 4 uM after 12 hrs by TR-FRET assay. In general terms: TR-FRET usually uses a lanthanide donor and a delayed reading to cut background.
Assay [5] is described as follows: Binding affinity to 5'-FAM/3'-TAMRA labeled k-RAS21R 21-mer G-quadruplex DNA (unknown origin) assessed as change in melting temperature at 4 uM after 12 hrs by TR-FRET assay. In short, it runs like this:
(§2)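 Dual-labeled FAM/TAMRA oligos diluted to 800 nM in 60 mM potassium cacodylate (pH 7.2), annealed 10 min at 85 °C and cooled to room temperature. Mixed 1:1 with ligand at […] in the same buffer. Equilibrated at least 12 h at 4 °C. ΔT1/2 taken as melting temperature with minus without ligand, in triplicate, averaged.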

Assay [6] is described as follows: Binding affinity to 5'-FAM/3'-TAMRA labeled c-kit2 26-mer G-quadruplex DNA (unknown origin) assessed as change in melting temperature at 4 uM after 12 hrs by TR-FRET assay. The procedure, abridged: as §2
Assay [7] is described as follows: Binding affinity to 5'-FAM/3'-TAMRA labeled c-MYC 22-mer G-quadruplex DNA (unknown origin) assessed as change in melting temperature at 4 uM after 12 hrs by TR-FRET assay. In short, it runs like this: as §2
Assay [8] is described as follows: Binding affinity to 5'-FAM/3'-TAMRA labeled F21T 21-mer G-quadruplex DNA (unknown origin) assessed as change in melting temperature at 4 uM after 12 hrs by TR-FRET assay. The procedure, abridged: as §2
A short description of assay [9]: Antiproliferative activity against human OVCAR3 cells after 72 hrs by WST-1 assay. The conditions noted are these: OVCAR-3, 72 h. The assay is classed as functional. The procedure, abridged:
as §1

A short description of assay [10]: Antiproliferative activity against human PC3 cells after 72 hrs by WST-1 assay. The assay is classed as functional. The conditions noted are these: PC-3, 72 h. In short, it runs like this:
as §1

Assay [11] deals with MDA-MB-231. The assay is described as follows: Antiproliferative activity against human MDA-MB-231 cells after 72 hrs by WST-1 assay. The format is functional. The conditions noted are these: MDA-MB-231, 72 h. The procedure, abridged: as §1
The nature of assay [12]: Binding affinity to 5'-FAM/3'-TAMRA labeled c-MYC 22-mer G-quadruplex DNA (unknown origin) at 4 uM in presence of 26-mer duplex DNA by TR-FRET assay.

In general, ΔTm refers to the shift of the melting midpoint relative to a reference. What is called GI50 is the concentration giving 50% growth inhibition. A high value points to lower sensitivity of the cells.

The structures appear in SMILES notation. Active and inactive are the calls of the source. The calls are words filed in the database; no cut-off is given here.

Regarding `Nc1cccc(C#Cc2ccc(F)cc2)c1`, the viability at 20 µM in assay [1], in assay [2] and in assay [3] was not below 75% in each case.

Consider `N#Cc1ccc(N/N=N/c2ccc(C(=N)N)cc2)cc1`, for which the thermal shift (ΔTm) was less than 5 °C in [4]; 8.2 °C in assay [5]; 5.3 °C in assay [6]; 9.7 °C in assay [7]; 5.1 °C in assay [8]. For the same molecule, the viability at 20 µM in assay [1], in [2] and in assay [3] was not below 75% each time.

On to `N=C(N)c1ccc(/N=N/Nc2cccc(-c3ccccc3)c2)cc1`, for which the ΔTm in assay [4] was less than 5 °C; in assay [5], 15 °C; in assay [6], 5.48 °C; in assay [7], 8.8 °C; in [8] it was less than 5 °C. Also, the viability at 20 µM in [1], in assay [2] and in assay [3] was not below 75% each time.

On to `N=C(N)c1ccc(/N=N/Nc2ccccc2)cc1`, for which the ΔTm was less than 5 °C in [4]; 6.4 °C in assay [5]; 6.4 °C in [6]; 7.1 °C in assay [7]; less than 5 °C in assay [8]. For the same molecule, the viability at 20 µM in [1], in assay [2] and in assay [3] was not below 75% throughout.

Turning to `COc1ccc(C#Cc2cccc(N/N=N/c3ccc(C(=N)N)cc3)c2)cc1`, the ΔTm in [4] was less than 5 °C; in assay [5] it was 2.6 °C; in assay [6], 5.48 °C; in [7], 7.3 °C; in assay [8], less than 5 °C. In addition, the results for the GI50 in assay [9], in assay [10] and in assay [11] were 5.2 µM, 5 µM and 5.5 µM, respectively. For the same molecule, the outcome in [12] was inactive.

Turning to `N=C(N)c1ccc(N)cc1`, the viability at 20 µM in assay [1], in assay [2] and in [3] was not below 75% throughout.

For `N=C(N)c1ccc(/N=N/Nc2cccc(C#Cc3ccccc3)c2)cc1`, the ΔTm is less than 5 °C in assay [4]; 3.7 °C in assay [5]; 6.4 °C in [6]; 7.1 °C in assay [7]; less than 5 °C in [8]. The figures for the GI50 in assay [9], in assay [10] and in assay [11] were 6.5 µM, 5.8 µM and 9.5 µM, respectively. In addition, in assay [12], the outcome was inactive.

For `C#Cc1ccc(N/N=N/c2ccc(C(=N)N)cc2)cc1`, the ΔTm in assay [4] is less than 5 °C; in [5] it was 4.2 °C; in assay [6], 5.3 °C; in assay [7] it was 6.6 °C; in assay [8] it was less than 5 °C. The GI50 in assay [9] was 11.8 µM; in [10], 22.5 µM; in assay [11], 30.2 µM.

As to `N=C(N)c1ccc(/N=N/Nc2ccccc2C#Cc2ccccc2)cc1`, the shift in melting temperature (ΔTm) in assay [4] is less than 5 °C; in assay [5], 1.8 °C; in assay [6], 5.12 °C; in [7], 6.4 °C; in assay [8] it was less than 5 °C. Further, the GI50 in assay [9] was determined as 8.1 µM; in assay [10], 5.3 µM; in assay [11] it was 5.1 µM. Further, in [12], the outcome was inactive.

Consider `N=C(N)c1ccc(/N=N/Nc2cccc(C#Cc3ccccn3)c2)cc1`, for which the ΔTm in assay [4] was less than 5 °C; in assay [5], 13.2 °C; in [6] it was 8.04 °C; in assay [7] it was 9.7 °C; in [8], 7.3 °C. The GI50 in assay [9] was 10.7 µM; in assay [10], 10.4 µM; in assay [11] it was 14.4 µM. In assay [12], the result was inactive.

Turning to `N#Cc1cccc(N/N=N/c2ccc(C(=N)N)cc2)c1`, the ΔTm in assay [4] was less than 5 °C; in [5], 2.2 °C; in assay [6] it was 6.22 °C; in assay [7], 6.2 °C; in assay [8], less than 5 °C. Further, the viability at 20 µM in assay [1], in assay [2] and in assay [3] was not below 75% in each case.

For the origin of these results see ChEMBL document CHEMBL3826936, “Alkyne-substituted diminazene as G-quadruplex binders with anticancer activities” (Eur J Med Chem, 2016).
